ChEMBL document CHEMBL1811797, “Evolution from a natural flavones nucleus to obtain 2-(4-Propoxyphenyl)quinoline derivatives as potent inhibitors of the S. aureus NorA efflux pump” (J Med Chem, 2011)
In brackets after ≈: the same amount, converted by molar mass. Activity calls are given as the source filed them. The calls are words filed in the database; no cut-off is given here.

Tests used:
[1] = target: T1, Quinolone resistance protein NorA (Staphylococcus aureus) (UniProt P0A0J7); experiment: Inhibition of NorA in Staphylococcus aureus 1199B assessed as inhibition of ethidium bromide efflux at 50 uM by fluorimetry
T1 sequence (whole entry): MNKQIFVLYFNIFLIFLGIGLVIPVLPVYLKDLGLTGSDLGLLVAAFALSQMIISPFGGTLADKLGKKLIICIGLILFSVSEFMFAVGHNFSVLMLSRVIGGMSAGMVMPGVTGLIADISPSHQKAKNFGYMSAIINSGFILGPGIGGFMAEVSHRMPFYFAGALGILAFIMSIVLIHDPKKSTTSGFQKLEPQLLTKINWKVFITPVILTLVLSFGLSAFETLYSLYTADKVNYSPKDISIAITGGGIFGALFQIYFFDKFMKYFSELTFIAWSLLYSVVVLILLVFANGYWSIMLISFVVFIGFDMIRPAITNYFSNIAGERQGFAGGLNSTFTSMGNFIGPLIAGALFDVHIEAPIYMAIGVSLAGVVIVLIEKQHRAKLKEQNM
How it was run: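 Fluorometric measurement of EtBr loss from norA-overexpressing SA-1199B, with compounds screened at 50 μM. Performed in duplicate; value is mean total efflux over a 5 min time course, expressed as percent inhibition.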

Staphylococcus aureus [2] = experiment: Antibacterial activity against NorA-expressing Staphylococcus aureus 1199B by M7-A7 CLSI microdilution method; type: functional
Staphylococcus aureus [3] = experiment: Antibacterial activity against wild-type Staphylococcus aureus ATCC 25923 by M7-A7 CLSI microdilution method; type: functional
Staphylococcus aureus [4] = experiment: Antibacterial activity against Staphylococcus aureus K1902 bearing norA-deficient mutation by M7-A7 CLSI microdilution method; type: functional
Staphylococcus aureus [5] = experiment: Antibacterial activity against Staphylococcus aureus K2378 bearing norA++ efficient mutation by M7-A7 CLSI microdilution method; type: functional
Staphylococcus aureus [6] = experiment: Antibacterial activity against wild-type norA expressing Staphylococcus aureus 1199 by M7-A7 CLSI microdilution method; type: functional
Staphylococcus aureus [7] = experiment: Antibacterial activity against Staphylococcus aureus 1199B norA++ and A116E GrlA mutation by M7-A7 CLSI microdilution method; type: functional
Staphylococcus aureus [8] = experiment: Potentiation of ciprofloxacin-antibacterial activity against wild-type Staphylococcus aureus ATCC 25923 assessed as reduction in ciprofloxacin MIC by M7-A7 CLSI microdilution method; type: functional, organism-based
[9] = target: T1, Quinolone resistance protein NorA (Staphylococcus aureus); experiment: Inhibition of wild-type norA expressing Staphylococcus aureus 1199 assessed as reduction in ciprofloxacin MIC
[10] = target: T2, Quinolone resistance protein NorA (Staphylococcus aureus, UniProt P0A0J7); experiment: Inhibition of NorA in Staphylococcus aureus 1199B assessed as inhibition of ethidium bromide efflux dose response curve based fluorometric assay
T2 sequence (P0A0J7 whole entry): T1 sequence (whole entry)
How it was run: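 Fluorometric EtBr efflux (loss of EtBr) from S. aureus SA-1199B (norA-overexpressing); dose-response curves built to assess activity at concentrations below the 50 μM screening level; duplicate experiments, result expressed as mean total efflux over a 5 min time course; IC50 derived from the curves.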

[11] = target: T1, Quinolone resistance protein NorA (Staphylococcus aureus); experiment: Inhibition of NorA in Staphylococcus aureus K2378 bearing norA++ efficient mutation assessed as reduction in ciprofloxacin MIC at 6.25 ug/mL
[12] = target: T1, Quinolone resistance protein NorA (Staphylococcus aureus); experiment: Inhibition of NorA in Staphylococcus aureus 1199B norA++ and A116E GrlA mutation assessed as reduction in ciprofloxacin MIC at >=12.5 ug/mL
Staphylococcus aureus [13] = experiment: Potentiation of ciprofloxacin-antibacterial activity against Staphylococcus aureus K1902 bearing norA-deficient mutation assessed as reduction in ciprofloxacin MIC at 0.78 ug/mL by M7-A7 CLSI microdilution method; type: functional
Staphylococcus aureus [14] = experiment: Potentiation of ciprofloxacin-antibacterial activity against Staphylococcus aureus K1902 bearing norA-deficient mutation assessed as reduction in ciprofloxacin MIC at >25 ug/mL by M7-A7 CLSI microdilution method; type: functional
[15] = target: T1, Quinolone resistance protein NorA (Staphylococcus aureus); experiment: Inhibition of NorA in Staphylococcus aureus 1199B norA++ and A116E GrlA mutation assessed as reduction in ciprofloxacin MIC at 50 ug/mL
[16] = target: T1, Quinolone resistance protein NorA (Staphylococcus aureus); experiment: Inhibition of NorA in Staphylococcus aureus K2378 bearing norA++ efficient mutation assessed as reduction in ciprofloxacin MIC at 1.56 ug/mL
[17] = target: T1, Quinolone resistance protein NorA (Staphylococcus aureus); experiment: Inhibition of NorA in Staphylococcus aureus 1199B norA++ and A116E GrlA mutation assessed as reduction in ciprofloxacin MIC at 100 ug/mL
[18] = target: T1, Quinolone resistance protein NorA (Staphylococcus aureus); experiment: Inhibition of NorA in Staphylococcus aureus K2378 bearing norA++ efficient mutation assessed as reduction in ciprofloxacin MIC at 12.5 ug/mL
[19] = target: T1, Quinolone resistance protein NorA (Staphylococcus aureus); details: 1199B, 25 ug/mL
[20] = target: T1, Quinolone resistance protein NorA (Staphylococcus aureus); experiment: Inhibition of NorA in Staphylococcus aureus K2378 bearing norA++ efficient mutation assessed as reduction in ciprofloxacin MIC at 3.13 ug/mL
[21] = target: T1, Quinolone resistance protein NorA (Staphylococcus aureus); experiment: Inhibition of NorA in Staphylococcus aureus 1199B norA++ and A116E GrlA mutation assessed as reduction in ciprofloxacin MIC at >12.5 ug/mL

SMILES | inhibition [1] | MIC (Staphylococcus aureus [2]) | MIC (Staphylococcus aureus [3]) | MIC (Staphylococcus aureus [4]) | MIC (Staphylococcus aureus [5]) | MIC (Staphylococcus aureus [6]) | MIC (Staphylococcus aureus [7]) | Activity (Staphylococcus aureus [8]) | inhibition [9] | other results
Cn1c(-c2ccccc2)cc(=O)c2cc(O)c(O)cc21 | 0% |  |  |  |  |  |  |  |  | 
COC(=O)[C@H]1[C@H]2C[C@@H]3c4[nH]c5cc(OC)ccc5c4CCN3C[C@H]2C[C@@H](OC(=O)c2cc(OC)c(OC)c(OC)c2)[C@@H]1OC [RESERPINE] |  | > 164 µM | > 100 µg/mL | > 100 µg/mL | > 100 µg/mL | > 100 µg/mL | > 100 µg/mL | inactive | inactive | IC50 [10]: 7 µM
CCCOc1ccc(-c2cc(OCCN3CCCCC3)c3ccccc3n2)cc1 |  | 256 µM (≈ 100 µg/mL) | 100 µg/mL (≈ 256 µM) | 50 µg/mL (≈ 128 µM) | 50 µg/mL (≈ 128 µM) | 100 µg/mL (≈ 256 µM) | 100 µg/mL (≈ 256 µM) | inactive | inactive | fold change (FC) [11]: 16; fold change (FC) [12]: 16; IC50 [10]: 7 µM; fold change (FC) (Staphylococcus aureus [13]): 4; fold change (FC) (Staphylococcus aureus [14]): 8
Cn1c(-c2ccc(O)cc2)cc(=O)c2cc(O)c(O)cc21 | 0% |  |  |  |  |  |  |  |  | 
CCCOc1ccc(-c2cc(=O)c3ccccc3n2CCN2CCCCC2)cc1 |  | > 256 µM | > 100 µg/mL | > 100 µg/mL | > 100 µg/mL | > 100 µg/mL | > 100 µg/mL | inactive | inactive | inhibition [15]: inactive; fold change (FC) [16]: 4
CCCOc1ccc(-c2cc(=O)c3cc(OC)c(OC)cc3n2C)cc1 | 0% |  |  |  |  |  |  |  |  | 
COc1cc2c(=O)cc(-c3ccc(O)cc3)n(C)c2cc1OC | 0% |  |  |  |  |  |  |  |  | 
Cn1c(-c2ccc(O)cc2)cc(=O)c2ccccc21 | 0% |  |  |  |  |  |  |  |  | 
CCN(CC)CCOc1cc(-c2ccc(OCCN3CCCCC3)cc2)nc2ccccc12 |  | > 223 µM | 100 µg/mL (≈ 223 µM) | 100 µg/mL (≈ 223 µM) | 100 µg/mL (≈ 223 µM) | > 100 µg/mL | > 100 µg/mL | inactive | inactive | inhibition [17]: inactive; fold change (FC) [18]: 4
Fc1ccc([C@@H]2CCNC[C@H]2COc2ccc3c(c2)OCO3)cc1 [PAROXETINE] | 89.7% | > 303 µM | > 100 µg/mL | > 100 µg/mL | 100 µg/mL (≈ 304 µM) | > 100 µg/mL | > 100 µg/mL | inactive | inactive | IC50 [10]: 7 µM; inhibition [19]: inactive
Cn1c(-c2ccc(OCCN3CCOCC3)cc2)cc(=O)c2ccccc21 | 0% |  |  |  |  |  |  |  |  | 
CCCOc1ccc(-c2cc(OCCN(CC)CC)c3ccccc3n2)cc1 |  | > 241 µM | 100 µg/mL (≈ 264 µM) | 50 µg/mL (≈ 132 µM) | 50 µg/mL (≈ 132 µM) | > 100 µg/mL | > 100 µg/mL | inactive | inactive | fold change (FC) [20]: 16; fold change (FC) [21]: 8; IC50 [10]: 7 µM; fold change (FC) (Staphylococcus aureus [13]): 4; fold change (FC) (Staphylococcus aureus [14]): 8
CCCOc1ccc(-c2cc(O)c3ccccc3n2)cc1 | 0% |  |  |  |  |  |  |  |  | 
CCCOc1ccc(-c2cc(=O)c3ccccc3n2C)cc1 | 33.9% |  |  |  |  |  |  |  |  | 
COc1ccc(-c2cc(=O)c3ccccc3n2C)cc1 | 0% |  |  |  |  |  |  |  |  | 
CCCOc1ccc(-c2cc(OC)c3ccccc3n2)cc1 | 63.7% |  |  |  |  |  |  |  |  | 
